Data from ChEMBL document CHEMBL1150585, “Phytotoxic compounds from Prionosciadium watsoni” (J Nat Prod, 2002).
Activity calls are given as the source filed them. The rule behind the calls is not given here.

Legend:
[1] = target: Calmodulin (Spinacia oleracea) (UniProt P04353); experiment: Binding affinity to spinach calmodulin assessed as modification of electrophoretic mobility at 0.033 ug/mL after 1.5 hrs by SDS-PAGE in presence of calcium chloride
Summary of the method: (§1)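 Bovine brain and spinach calmodulin, 2 µg samples, pretreated 1.5 h at 30 °C with 1 mM CaCl2 and compound (0.033 µg/mL). Denaturing SDS-PAGE on 15% polyacrylamide gels in presence of Ca2+. Read-out is change in electrophoretic mobility relative to an untreated calmodulin lane.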

[2] = target: Calmodulin (Bos taurus) (UniProt P62157); experiment: Binding affinity to bovine brain calmodulin assessed as modification of electrophoretic mobility at 0.033 ug/mL after 1.5 hrs by SDS-PAGE in presence of calcium chloride; summary of the method: as §1
[3] = system: Amaranthus hypochondriacus; experiment: Phytotoxicity against Amaranthus hypochondriacus assessed as inhibition of radicle elongation by petri dish bioassay; type: functional, organism-based
Summary of the method: (§2)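 Petri dish germination and radicle elongation bioassay on seedlings at 28 °C. Pure compounds tested at 10, 50, 100 and 200 µg mL-1, with 2,4-D as positive control. IC50 derived by Probit analysis from percent radicle growth or germination inhibition; ANOVA (p < 0.05).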

[4] = system: Echinochloa crus-galli; experiment: Phytotoxicity against Echinochloa crus-galli assessed as inhibition of radicle elongation by petri dish bioassay; type: functional, organism-based; summary of the method: as §2
[5] = system: Lemna aequinoctialis; experiment: Phytotoxicity against Lemna paucicostata assessed as growth inhibition at 100 uM after 3 days relative to control; type: functional; settings: 72 h, read-out: GI
Summary of the method: (§3)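 Lemna culture of 10 colonies, three fronds each, in 3 mL half-strength Hunter's medium containing compound for 3 days (72 h). Percent growth inhibition is versus culture-medium control, as means of three replicates ± standard deviation; significance by Student's unpaired t-test.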

[6] = system: Lemna aequinoctialis; experiment: Phytotoxicity against Lemna paucicostata assessed as growth inhibition at 50 uM after 3 days relative to control; type: functional; settings: 72 h, read-out: GI; summary of the method: as §3
[7] = system: Lemna aequinoctialis; experiment: Phytotoxicity against Lemna paucicostata assessed as growth inhibition at 25 uM after 3 days relative to control; type: functional; settings: 72 h, read-out: GI; summary of the method: as §3
[8] = system: Lemna aequinoctialis; experiment: Phytotoxicity against Lemna paucicostata assessed as growth inhibition at 200 uM after 3 days relative to control; type: functional; settings: 72 h, read-out: GI; summary of the method: as §3
[9] = system: Lemna aequinoctialis; experiment: Phytotoxicity against Lemna paucicostata assessed as chlorophyll reduction at 200 uM after 3 days by ultraviolet spectroscopy relative to control; type: functional; settings: 72 h, read-out: GI
Summary of the method: (§4)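 Duckweed (Lemna) culture: 10 colonies of three fronds each in 3 mL half-strength Hunter's medium with compound, run 3 days. Afterwards plants are removed from medium, blotted and extracted overnight in the dark with 5 mL DMSO. Chlorophyll is expressed on fresh weight basis. Reduction is relative to culture-medium control, as means of three replicates ± standard deviation, with Student's unpaired t-test.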

[10] = system: Lemna aequinoctialis; experiment: Phytotoxicity against Lemna paucicostata assessed as chlorophyll reduction at 50 uM after 3 days by ultraviolet spectroscopy relative to control; type: functional; settings: 72 h, read-out: GI; summary of the method: as §4
[11] = system: Lemna aequinoctialis; experiment: Phytotoxicity against Lemna paucicostata assessed as chlorophyll reduction at 25 uM after 3 days by ultraviolet spectroscopy relative to control; type: functional; settings: 72 h, read-out: GI; summary of the method: as §4
[12] = system: Lemna aequinoctialis; experiment: Phytotoxicity against Lemna paucicostata assessed as chlorophyll reduction at 100 uM after 3 days by ultraviolet spectroscopy relative to control; type: functional; settings: 72 h, read-out: GI; summary of the method: as §4
[13] = system: Lemna aequinoctialis; experiment: Phytotoxicity against Lemna paucicostata assessed as chlorophyll reduction at 12 uM after 3 days by ultraviolet spectroscopy relative to control; type: functional; settings: 72 h; summary of the method: as §4
[14] = system: Lemna aequinoctialis; experiment: Phytotoxicity against Lemna paucicostata assessed as growth inhibition at 12 uM after 3 days relative to control; type: functional; settings: 72 h, read-out: GI; summary of the method: as §3

Which Activity [1] does the source give for `CC1(C)Oc2ccc3ccc(=O)oc3c2C[C@H]1O` [(+)-LOMATIN] here?
Its Activity is “Active”.

What about the Activity [2] of the same compound?
Its Activity is “Active”.

And the Activity [3]?
Its Activity is “Dose-dependent effect”.

What about the IC50 [3] of the same compound?
Its IC50 is 344 µM.

What about the Activity [4] of the same compound?
Its Activity is “Dose-dependent effect”.

And the IC50 [4]?
Its IC50 is 296 µM.

Which Activity [1] does the source give for `C/C=C(/C)C(=O)O[C@@H]1[C@H](O)c2c(ccc3ccc(=O)oc23)OC1(C)C` here?
Its Activity is “Active”.

And the Activity [2]?
Its Activity is “Active”.

And the IC50 [3]?
Its IC50 is 262 µM.

What about the IC50 [4] of the same compound?
The IC50 was 155 µM.

`CO[C@H]1c2c(ccc3ccc(=O)oc23)OC(C)(C)[C@@H]1O` was tested. Which Activity [1] did it give?
The Activity was “Active”.

What about the Activity [2] of the same compound?
The Activity was “Active”.

And the Activity [3]?
Its Activity is “Dose-dependent effect”.

What about the IC50 [3] of the same compound?
Its IC50 is 108 µM.

And the Activity [4]?
Its Activity is “Dose-dependent effect”.

What about the IC50 [4] of the same compound?
Its IC50 is 808 µM.

What does the source list for `C/C=C(/C)C(=O)O[C@@H]1Cc2c(cc3oc(C)cc(=O)c3c2OC)OC1(C)C`?
Activity [1]: Active; Activity [2]: Active; IC50 [3]: 143 µM; IC50 [4]: 26.4 µM

What does the source list for `CCC(=O)O[C@@H]1c2c(ccc3ccc(=O)oc23)OC(C)(C)[C@@H]1OC(C)=O`?
Activity [1]: Active; Activity [2]: Active; IC50 [3]: 396 µM; IC50 [4]: 439 µM

What does the source list for `CO[C@@H]1c2c(ccc3ccc(=O)oc23)OC(C)(C)[C@@H]1O`?
Activity [1]: Active; Activity [2]: Active; Activity [3]: Dose-dependent effect; IC50 [3]: 325 µM; Activity [4]: Dose-dependent effect; IC50 [4]: 6.19 µM

How did the Activity [1] turn out when `CC(C)C(=O)O[C@@H]1c2c(ccc3ccc(=O)oc23)OC(C)(C)[C@@H]1O` was run?
The Activity was “Active”.

What about the Activity [2] of the same compound?
Its Activity is “Active”.

What about the IC50 [3] of the same compound?
Its IC50 is 189 µM.

What about the IC50 [4] of the same compound?
The IC50 was 595 µM.

For `CC(C)C(=O)O[C@@H]1Cc2c(ccc3ccc(=O)oc23)OC1(C)C`, which inhibition of growth at 100 µM [5] is on record?
Its inhibition of growth at 100 µM is 58.8%.

And the Activity [1]?
Its Activity is “Active”.

What about the inhibition of growth at 50 µM [6] of the same compound?
The inhibition of growth at 50 µM was 23.5%.

And the Activity [2]?
Its Activity is “Active”.

What about the inhibition of growth at 25 µM [7] of the same compound?
Its inhibition of growth at 25 µM is 19.6%.

And the IC50 [3]?
The IC50 was 237 µM.

What about the inhibition of growth at 200 µM [8] of the same compound?
Its inhibition of growth at 200 µM is 100%.

And the inhibition of growth at 200 µM [9]?
The inhibition of growth at 200 µM was 87.4%.

What about the inhibition of growth at 50 µM [10] of the same compound?
The inhibition of growth at 50 µM was 54.3%.

And the IC50 [4]?
Its IC50 is 169 µM.

What about the inhibition of growth at 25 µM [11] of the same compound?
The inhibition of growth at 25 µM was 20%.

And the inhibition of growth at 100 µM [12]?
Its inhibition of growth at 100 µM is 84.9%.

How did the Activity [1] turn out when `CC(=O)O[C@@H]1[C@H](OC(=O)C(C)C)c2c(ccc3ccc(=O)oc23)OC1(C)C` [SERAVSHANIN] was run?
The Activity was “Active”.

And the Activity [2]?
The Activity was “Active”.

And the IC50 [3]?
Its IC50 is 402 µM.

And the IC50 [4]?
The IC50 was 162 µM.

What does the source list for `COc1c2c(cc3oc(C)cc(=O)c13)OC(C)(C)[C@H](OC(=O)C(C)C)C2`?
Activity [1]: Active; Activity [2]: Active; IC50 [3]: 74.1 µM; IC50 [4]: 14.8 µM

Which results are given for `COc1c2c(cc3oc(C)cc(=O)c13)OC(C)(C)[C@H](O)C2`?
Activity [1]: Active; Activity [2]: Active; Activity [3]: Dose-dependent effect; IC50 [3]: 383 µM; Activity [4]: Dose-dependent effect; IC50 [4]: 461 µM

Which IC50 [3] does the source give for `CC1(C)Oc2ccc3ccc(=O)oc3c2[C@@H](O)[C@H]1O` here?
The IC50 was 361 µM.

And the IC50 [4]?
The IC50 was 439 µM.

With `C/C=C(/C)C(=O)O[C@@H]1Cc2c(ccc3ccc(=O)oc23)OC1(C)C` [JATAMANSIN] as the compound, how does the inhibition of growth at 100 µM [5] read?
The inhibition of growth at 100 µM was 100%.

What about the Activity [1] of the same compound?
The Activity was “Active”.

And the inhibition of growth at 50 µM [6]?
Its inhibition of growth at 50 µM is 47.6%.

What about the chlorophyll reduction at 12 µM [13] of the same compound?
The chlorophyll reduction at 12 µM was 5.94%.

And the Activity [2]?
The Activity was “Active”.

And the inhibition of growth at 25 µM [7]?
Its inhibition of growth at 25 µM is 37.5%.

And the IC50 [3]?
The IC50 was 260 µM.

And the inhibition of growth at 50 µM [10]?
The inhibition of growth at 50 µM was 12.8%.

And the IC50 [4]?
Its IC50 is 863 µM.

What about the inhibition of growth at 25 µM [11] of the same compound?
Its inhibition of growth at 25 µM is 4.37%.

What about the inhibition of growth at 100 µM [12] of the same compound?
Its inhibition of growth at 100 µM is 40.3%.

What about the inhibition of growth at 12 µM [14] of the same compound?
Its inhibition of growth at 12 µM is 15.3%.
